Bioassay records: PubChem, The Scripps Research Institute Molecular Screening Center
Sampled rows, rich in hits. Any-hit rate of the full collection: about 1.6%.
LEDGF integ inh – blocks HIV-1 LEDGF/p75-dependent DNA integration. TR-FRET IN-LEDGF/p75 DNA integration, Eu/Cy5. inhibition, % at 3.7 µM. 370,000 compounds, 0.64% hits. AID 743269;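 active = inhibition above the screen-wide mean plus 3 SD, cut at about 13% in these data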;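 also: signal is the Cy5 over europium emission ratio at 671 and 618 nm; 0% = plate median of compound wells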
MBD2 DNA inh – MBD2-methylated oligo binding inhibition | AID 686964 | TR-FRET, MBD2 binding to methylated oligonucleotide | 370,000 compounds, 0.31% hits | Q9UBB5 | inhibition, % at 4.4 µM; in the data active = inhibition above about 13%
Target sequence (Q9UBB5 whole entry, looked up): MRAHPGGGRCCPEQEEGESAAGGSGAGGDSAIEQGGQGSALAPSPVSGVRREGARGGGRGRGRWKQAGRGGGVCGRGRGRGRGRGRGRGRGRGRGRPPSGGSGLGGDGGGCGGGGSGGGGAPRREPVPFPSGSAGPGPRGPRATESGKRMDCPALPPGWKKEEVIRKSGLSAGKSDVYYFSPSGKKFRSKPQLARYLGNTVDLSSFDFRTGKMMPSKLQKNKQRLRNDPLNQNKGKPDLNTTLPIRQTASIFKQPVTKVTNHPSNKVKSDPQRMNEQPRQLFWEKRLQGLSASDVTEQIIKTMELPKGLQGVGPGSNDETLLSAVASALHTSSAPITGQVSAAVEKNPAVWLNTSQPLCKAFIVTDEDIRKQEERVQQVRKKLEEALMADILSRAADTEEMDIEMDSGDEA
TDP2 absorb – blocks human TDP2 phosphodiesterase activity; inhibition, % at 12.8 µM; recombinant TDP2, T5PNP hydrolysis, p-nitrophenol absorbance 415 nm; 370,000 compounds, 0.34% hits; AID 720702; O95551;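 active = inhibition above the mean of all tested compounds plus 3 SD, set per campaign, cut at about 25% in these data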;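 also: 0% = DMSO with enzyme and 100% = buffer with substrate but no TDP2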
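System – recombinant human TDP2 · Quantity – TDP2 enzyme at 120 nM final · Doses – single concentration, 12.8 µM nominal, with 1% DMSO · Incubation – 2 h at 37 °C · Measured by – epi absorbance of p-nitrophenol freed from T5PNP by hydrolysis · Read-out – % inhibition relative to enzyme-containing and enzyme-free wells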
UHRF1 MBD2 ctr – human UHRF1 methylated DNA binding inhibitors; UHRF1 binding to methylated oligo, TR-FRET; inhibition, % at 4.4 µM; 370,000 compounds, 0.75% hits; AID 687016; in the data active = inhibition above about 21%;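 also: UHRF1 SRA domain binding a hemimethylated CpG hairpin DNA probe; 0% = median of test compound wells and 100% = reference inhibitor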
Numbers without * were called inactive.

SMILES | LEDGF integ inh | MBD2 DNA inh | TDP2 absorb | UHRF1 MBD2 ctr
Cc1ccccc1CS(=O)(=O)Cc1ccc(C(=O)Nc2cccc(C)c2C)o1 | 3.1 | 0.9 | -9.3 | -1.0
O=C1C(=Cc2cccs2)CCc2ccccc21 | 4.8 | -1.5 | 0.0 | -1.4
CCOc1ccccc1C1NC(=O)NC(C)=C1C(=O)OC1CCCC1C (configuration not stated) | 0.2 | 3.2 | 2.0 | 3.6
Cc1cc(NC(=O)C2CC2)ncc1NC(=O)c1ccccn1 | -2.1 | 2.4 | 5.9 | 21.8*
Cc1ccc(NC(=O)c2cc(S(=O)(=O)NCC3CCCO3)ccc2F)cc1 (configuration not stated) | 0.8 | -0.7 | -2.0 | 45.2*
COC(=O)[C@]12C[C@H](CC(=O)NCc3cccs3)C(=O)N(Cc3ccccc3)C1=C[C@H](COCc1ccccc1)O[C@@H]2C | -5.5 | 0.7 | 0.6 | -0.2
O=C(CCSCc1ccccc1Cl)NC1CCCC1 | -2.3 | 11.1 | 0.8 | 23.7*
CC1(C(=O)NCCC(F)(F)F)Cc2c(-c3cccc(C(F)(F)F)c3)ccnc2O1 (configuration not stated) | -2.9 | -0.9 | 5.1 | -2.4
Nc1ccc(S(=O)(=O)c2cc(O)c3ccccc3c2O)cc1 | 9.4 | -13.8 | 27.6* | -3.5
CC(C)COc1ccc(C(=O)N/N=C/c2ccoc2)cc1 | 0.4 | -2.2 | -3.9 | 29.8*
CCC1(CC)NC(=O)N(CC(=O)OCn2nnc3ccccc3c2=O)C1=O | 1.0 | 8.9 | -1.3 | 21.2*
COc1ccc(OC)c(NC(=O)CSc2sc3c(O)cc(=O)[nH]c3c2C#N)c1 | 0.2 | -0.8 | -0.5 | 10.1
O=C(NCc1cccnc1)C(=O)Nc1ccc([N+](=O)[O-])cc1 | 1.1 | 1.4 | 8.5 | 21.9*
COc1ccc(S(=O)(=O)N2CCOCC2)cc1NS(=O)(=O)/C=C/c1ccccc1 | -0.2 | 0.5 | -3.2 | -0.1
Cc1cccc(N(C(=O)c2snc(C(N)=O)c2N)C(C(=O)NC2CCCC2)c2ccc(C)o2)c1 (configuration not stated) | -1.7 | 2.2 | 12.4 | 69.6*
CC(C)CN1C(=O)C[C@@]2(C(=O)N(C)c3ccc(NC(=O)C(C)(C)C)cc32)C1c1ccccc1 (some centres not stated) | 1.0 | -3.0 | 3.6 | 1.1
Cc1cccc2c(=O)c(C(=O)N3CCCCCC3)c[nH]c12 | 0.2 | 10.5 | 10.1 | 22.5*
C[n+]1c(-c2ccc(C=NNC(=O)c3ccc(C(=O)NN=Cc4ccc(-c5cn6ccccc6[n+]5C)cc4)cc3)cc2)cn2ccccc21 | 31.1* | 22.9* | -0.2 | 37.4*
c1ccc(CCNc2nc3ccccc3s2)cc1 | 0.5 | 4.6 | 4.1 | 20.8*
Cc1cc(C)cc(C(=O)Nc2ccc(N3CCCC3)cc2)c1 | -2.5 | 1.5 | -2.1 | 47.2*
Cc1ccccc1-c1ccc2c(c1)[C@@H]1C[C@H](N(C)CC3CCCCC3)[C@H]([C@H](C)O)CN1CC2 | 1.0 | 2.2 | 0.5 | 7.3
OC1(Cc2ccccc2)CCN(c2ncnc3sccc23)CC1 | 2.1 | -2.1 | -2.9 | 2.2
O=C(CCc1nc2ccccc2c(=O)[nH]1)Nc1cc(Cl)ccc1N1CCCC1 | -4.5 | 3.0 | 10.8 | 32.5*
Cc1cccc(-c2nsc(SCC(=O)c3ccc(Cl)cc3)n2)c1 | 0.3 | -2.5 | 6.1 | 0.2
CSCCC(NC(=O)c1ccccc1)C(=O)OCC(=O)NCc1ccco1 (configuration not stated) | 3.3 | -4.2 | -10.2 | 26.7*
SMILES | LEDGF integ inh | MBD2 DNA inh | TDP2 absorb | UHRF1 MBD2 ctr
Cc1cc(C)cc(OCC(=O)NNC(=O)C2CCCO2)c1 (configuration not stated) | 5.9 | -3.3 | -3.1 | -0.9
CN(C)CCNC(=O)/C(=N\O)c1ccccn1 | 4.0 | 9.0 | -1.4 | 26.8*
COc1ccc(C2=Nc3ccccc3N(C(=O)c3cccnc3)C2C(=O)NC2CCCC2)cc1 (configuration not stated) | -3.4 | 11.8 | 2.9 | 22.6*
CC(C)(C)C(=O)OC12CCCN(C1)/C(=C/c1ccc(Cl)cc1)C2 (configuration not stated) | 0.3 | 2.1 | 5.5 | 0.9
O=C(O)Cn1c2ccccc2c2ccccc21 | 6.5 | 1.4 | 2.5 | 2.6
OC(CNCc1ccccc1)Cn1ccc2ccccc21 (configuration not stated) | -0.9 | -0.6 | -2.9 | 27.4*
Cc1cccc(C(O)c2ncc(-c3ccc4ccccc4c3)[nH]2)c1C (configuration not stated) | -6.2 | 3.8 | 0.5 | 30.4*
CCOc1cc(CNCCO)ccc1OCC(=O)NC(C)(C)C | 2.0 | -1.1 | 2.8 | 4.0
